ChEMBL document CHEMBL4402562, “Discovery of Novel Peptidomimetic Boronate ClpP Inhibitors with Noncanonical Enzyme Mechanism as Potent Virulence Blockers in Vitro and in Vivo” (J Med Chem, 2020)
Calls of active or inactive are those of the source. The calls are words filed in the database; no cut-off is given here.

How the values were obtained:
Staphylococcus aureus [1] = assay: (§1) Antivirulence activity against methicillin-resistant Staphylococcus aureus ATCC 33591 infected in BALB/c mouse model of skin abscess assessed as effect on bacterial recovery levels at 1.5 to 3 mg/kg injected into shaved area of skin once daily for 4 days measured after 12 hrs post last dose; type: functional, organism-based
Outline: (§2)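 Female BALB/c mice, 6-8 weeks, n=5 per group, backs shaved and depilated 1 day before; 50 µL subcutaneous 1.7 × 10⁹ CFU/mL MRSA ATCC 33591. From 6 h post-infection, 40 µL vehicle, vancomycin 3 mg/kg, or compound 1.5 or 3 mg/kg injected at infection site once daily for 4 days; weight recorded daily. Skin homogenised in saline 12 h after last dose, plated on LB agar 37 °C ≥16 h; log10 CFU/abscess; t-test.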

Staphylococcus aureus [2] = assay: Inhibition of virulence-related genes expression in methicillin-resistant Staphylococcus aureus ATCC 33591 assessed as reduction in aur expression at 4 to 16 uM by qPCR analysis relative to control; type: functional, organism-based
Outline: (§3)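 Total RNA from 2×10⁸ CFU treated MRSA by liquid-nitrogen freeze-thaw and TRIzol; qPCR relative to gyrB endogenous control; three experiments, triplicate wells.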

Staphylococcus aureus [3] = assay: Inhibition of virulence-related genes expression in methicillin-resistant Staphylococcus aureus ATCC 33591 assessed as reduction in RNAIII effector, expression at 16 uM by qPCR analysis relative to control; type: functional; outline: as §3
Staphylococcus aureus [4] = assay: as §1, with “reduction in severe alveolar destruction” for “effect on bacterial recovery levels”, “dose by hematoxylin and eosin staining based optical microscopy” for “dose”; type: functional, organism-based
Outline: (§4)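 Same MRSA ATCC 33591 skin-abscess model in female BALB/c mice (n=5/group), 40 µL compound at 1.5 or 3 mg/kg injected into the infected shaved skin once daily for 4 days. On day 4 infected skin and heart, liver, spleen, lung, kidney fixed in 4% paraformaldehyde, embedded, sectioned, H&E stained and examined by microscopy; PBS-treated uninfected and vehicle controls.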

Staphylococcus aureus [5] = assay: as §1, with “reduction in skin inflammation” for “effect on bacterial recovery levels”, “dose by hematoxylin and eosin staining based optical microscopy” for “dose”; type: functional, organism-based; outline: as §4
[6] = molecular target: T1, ATP-dependent Clp protease proteolytic subunit (Staphylococcus aureus (strain NCTC 8325)) (UniProt Q2G036); assay: Inhibition of ClpP in Staphylococcus aureus NCTC8325 with complemented deltaclpP/pYJ335::clpP (deltaclpP+) assessed as reduction in bacteria-induced hemolysis of sheep erythrocytes by measuring hemoglobin release incubated for 15 mins
T1 sequence (whole entry): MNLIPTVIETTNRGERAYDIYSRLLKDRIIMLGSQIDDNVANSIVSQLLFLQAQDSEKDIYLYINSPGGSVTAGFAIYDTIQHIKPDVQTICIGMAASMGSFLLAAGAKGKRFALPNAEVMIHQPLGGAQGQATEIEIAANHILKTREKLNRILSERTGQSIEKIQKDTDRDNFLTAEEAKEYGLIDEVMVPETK
Outline: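 S. aureus strains grown overnight in MHB, diluted to OD600 0.05, then grown at 37 °C to OD600 ~0.6. Serially diluted inhibitor or DMSO added for 8 h more growth. Supernatant mixed 1:1 with 5% sheep erythrocytes, spun 1,500 rpm for 15 min, hemoglobin read at 545 nm. EC50 by nonlinear fit; thrice, triplicate tubes.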

[7] = molecular target: T2, ATP-dependent Clp protease proteolytic subunit (Staphylococcus aureus (strain NCTC 8325), UniProt Q2G036); assay: (§5) Inhibition of N-terminal His6-sumo-tagged full length Staphylococcus aureus ClpP expressed in Escherichia coli […] pre-incubated for 10 mins before Suc-LY-AMC addition and measured after 1 hr by fluorescence based assay
T2 sequence (Q2G036 whole entry): T1 sequence (whole entry)
Outline: (§6)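 SaClpP (1 μM monomer) in 100 mM Hepes pH 7.0, 100 mM NaCl. Preincubated 10 min at RT with inhibitor, two-fold dilutions over 8 steps from 100 μM. Suc-LY-AMC at 200 μM, 380/440 nm recorded for 1 h at 37 °C, slopes normalized to DMSO. For kinact/Ki, inhibitor premixed with substrate and reaction started by enzyme, fitted by least squares. Thrice, triplicate wells.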

[8] = molecular target: T1, ATP-dependent Clp protease proteolytic subunit (Staphylococcus aureus (strain NCTC 8325)); assay: as §5; outline: as §6
[9] = molecular target: T1, ATP-dependent Clp protease proteolytic subunit (Staphylococcus aureus (strain NCTC 8325)); assay: Potency index, ratio of IC50 for BTZ to IC50 for test compound for inhibition of ClpP in methicillin-resistant Staphylococcus aureus ATCC 33591 assessed as reduction in bacteria-induced hemolysis of sheep erythrocytes by measuring hemoglobin release incubated for 15 mins
[10] = molecular target: T1, ATP-dependent Clp protease proteolytic subunit (Staphylococcus aureus (strain NCTC 8325)); assay: Induction of thermal stabilization of ClpP in methicillin-resistant Staphylococcus aureus ATCC 33591 assessed as protein stability up to 83 degC pre-incubated for 2 hrs by CETSA method
Outline: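 MRSA grown at 37 °C in TSB with DMSO or 100 µM compound 2 h; cells in TE buffer (~4×10⁹ CFU/mL), lysostaphin 37 °C 30 min; supernatant heated 5 min at set temperatures, 3 min RT, ice, spun 20,000 g 20 min; soluble ClpP by western blot with polyclonal anti-ClpP.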

Staphylococcus aureus [11] = assay: Inhibition of Staphylococcus aureus NCTC8325 with delta clpP assessed as reduction in bacteria-induced hemolysis of sheep erythrocytes by measuring hemoglobin release at 0.5 to 64 uM; type: functional, organism-based
Outline: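 S. aureus NCTC8325 ΔclpP grown in MHB from OD600 0.05 to ~0.6 at 37 °C, then 8 h with serially diluted inhibitor or DMSO. Culture supernatant mixed 1:1 with 5% sheep erythrocytes, centrifuged 1,500 rpm for 15 min, hemoglobin at 545 nm. Thrice, triplicate tubes.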

[12] = Toxicity in BALB/c mouse model of skin abscess infected with methicillin-resistant Staphylococcus aureus ATCC 33591 assessed as increase in AST levels at 1.5 to 3 mg/kg injected into shaved area of skin once daily for 4 days; type: organism-based; settings: in vivo, other, 96 h
Outline: (§7)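 Infected BALB/c mice (n=5/group) dosed 1.5 or 3 mg/kg into the infected skin once daily for 4 days; blood collected on day 4 and day 14, centrifuged 3,500 rpm 15 min, serum biochemistry analysed.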

Staphylococcus aureus [13] = assay: Growth inhibition of methicillin-resistant Staphylococcus aureus ATCC 33591 up to 64 uM incubated for 18 hrs by broth microdilution method; type: functional, organism-based
Outline: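 MRSA ATCC 33591 at ~5×10⁵ CFU/mL in MHB with graded compound concentrations vs DMSO; OD600 growth curves over 18 h; three experiments, triplicate wells. MIC by CLSI broth microdilution in CAMHB, 0.5-256 µg/mL, 18 h at 37 °C, lowest concentration with no visible growth.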

[14] = Toxicity in BALB/c mouse model of skin abscess infected with methicillin-resistant Staphylococcus aureus ATCC 33591 assessed as induction of adverse effects at 1.5 to 3 mg/kg injected into shaved area of skin once daily for 4 days measured every day; type: organism-based; settings: in vivo, other, 96 h; outline: as §2
[15] = Induction of hemolysis in sheep erythrocytes by measuring hemoglobin release incubated for 15 mins; type: cell-based, Ovis aries, Erythrocyte
Outline: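 Serially diluted compound mixed directly with 2% sheep erythrocytes in 10 mM Tris pH 7.4, 0.9% NaCl. Buffer served as negative and water as positive control. After 1,500 rpm, 15 min spin, released hemoglobin read at 545 nm. Three experiments, triplicate tubes.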

[16] = Toxicity in BALB/c mouse model of skin abscess infected with methicillin-resistant Staphylococcus aureus ATCC 33591 assessed as effect on total protein levels at 1.5 to 3 mg/kg injected into shaved area of skin once daily for 4 days; type: organism-based; settings: in vivo, other, 96 h; outline: as §7

Structure (SMILES): CC(C)C[C@H](NC(=O)[C@H](Cc1c[nH]c2ccccc12)NC(=O)c1cc(Cl)ccc1Cl)B(O)O
- Activity (Staphylococcus aureus [1]): Active
- inhibition (Staphylococcus aureus [2]): Active
- fold change (FC) (Staphylococcus aureus [3]): >10
- Activity (Staphylococcus aureus [4]): Active
- Activity (Staphylococcus aureus [5]): Active
- inhibition [6]: Dose-dependent effect
- IC50 [7]: 900 nM
- inhibition [8]: Dose-dependent effect
- Ratio IC50 [9]: 30
- Activity [10]: Active
- inhibition (Staphylococcus aureus [11]): inactive
- Activity [12]: Toxic
- growth inhibition (GI) (Staphylococcus aureus [13]): inactive
- Activity [14]: Non-Toxic
- HC50 at 0.25 h [15]: > 500 µM
- Activity [16]: Non-Toxic
